Here are results for 15 compounds from ChEMBL document CHEMBL1129631, “Synthesis and evaluation of aryl-substituted N-(arylethyl)-N-methyl-2-(1-pyrrolidinyl)ethylamines and corresponding arylacetamides for sigma receptor affinity” (J Med Chem, 1996).

The target of test [1] is Sigma 2 receptor. Nature of the test: Displacement of [3H]-DTG from Sigma opioid receptor type 2 in rat liver membrane. In kind it is cell membranes. In short, it runs like this:
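Liver membranes from male Sprague-Dawley rats (160 μg protein) with 5 nM [3H]DTG plus 1 μM dextralorphan masking σ1 sites. Twelve ligand concentrations (0.05–10 000 nM or 0.5–100 000 nM), 50 mM Tris-HCl pH 8.0, 120 min, 25 °C. Nonspecific binding by 10 μM haloperidol. Filtration and counting. Ki from IC50 by Cheng–Prusoff; 2–3 experiments ± SEM.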

Test [2] addresses Sigma non-opioid intracellular receptor 1 (Cavia porcellus) (UniProt Q60492). Nature of the test: Relative affinity for sigma-1 compared to sigma-2 type receptors.

Sigma non-opioid intracellular receptor 1 (Cavia porcellus), sequence (Q60492 whole entry, looked up): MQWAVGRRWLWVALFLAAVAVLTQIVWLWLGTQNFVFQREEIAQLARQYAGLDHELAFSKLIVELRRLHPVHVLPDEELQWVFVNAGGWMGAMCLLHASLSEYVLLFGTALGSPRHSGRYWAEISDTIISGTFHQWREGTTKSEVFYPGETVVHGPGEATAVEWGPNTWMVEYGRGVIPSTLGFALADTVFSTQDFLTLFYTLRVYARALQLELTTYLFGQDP

The Ki is a dissociation constant, usually derived from enzyme kinetics or from competition with a known ligand. A low value points to a stronger hold on the target. In test [1], `CN(CCc1cccc([N+](=O)[O-])c1)CCN1CCCC1` yielded a Ki of 95.2 nM. The Ratio in test [2] worked out at 0.07.
For `COc1ccccc1CC(=O)N(C)CCN1CCCC1`, in test [1], the affinity corresponds to a Ki of 3170 nM. In other words, the single-digit micromolar range.
Compound `COc1cccc(CCN(C)CCN2CCCC2)c1` came in with a Ki in test [1] of 209 nM. For the same compound, in test [2], the Ratio came to 0.11.
In the case of `CN(CCc1cccc(N)c1)CCN1CCCC1`, in test [1], the affinity, expressed as Ki, was 2240 nM. For the same compound, the Ratio in test [2] worked out at 0.26.
The compound `CN(CCc1ccccc1N)CCN1CCCC1` returned an inhibitory constant (Ki) in test [1] of 640 nM. Further, the Ratio in test [2] turned out to be 0.45.
Take `CN(CCc1ccccc1[N+](=O)[O-])CCN1CCCC1`: the Ki in test [1] was determined as 311 nM. The Ratio in test [2] stood at 0.02.
On the same counts, the results for `COc1ccccc1CCN(C)CCN1CCCC1` are 144 nM and 0.11.
`COc1ccc(CC(=O)N(C)CCN2CCCC2)cc1` returned a Ki in test [1] of 1220 nM. Moreover, in test [2], the Ratio was 1.8.
`CN(CCN1CCCC1)C(=O)Cc1ccccc1[N+](=O)[O-]`: the Ki in test [1] amounted to 1490 nM. The Ratio in test [2] was found to be 0.49.
Turning to `CN(CCN1CCCC1)C(=O)Cc1ccc([N+](=O)[O-])cc1`, affinity in test [1] was put at a Ki of 596 nM. For the same compound, the Ratio in test [2] is 1.5.
`COc1ccc(CCN(C)CCN2CCCC2)cc1` gave a Ki in test [1] of 256 nM. Further, the Ratio in test [2] came to 0.12.
`CN(CCN1CCCC1)C(=O)Cc1cccc([N+](=O)[O-])c1` registered a Ki in test [1] of 539 nM. Further, the Ratio in test [2] amounted to 3.
Compound `CN(CCc1ccc(N)cc1)CCN1CCCC1` had a Ki in test [1] of 974 nM. The Ratio in test [2] is 0.28.
`CN(CCc1ccc([N+](=O)[O-])cc1)CCN1CCCC1`: the affinity in test [1], expressed as Ki, was 62.7 nM. Besides, the Ratio in test [2] stood at 0.07.
On the same counts, the results for `COc1cccc(CC(=O)N(C)CCN2CCCC2)c1` are 1110 nM and 2.8.
